Article PMC8428381 (Journal of Virology, 2021)
Structures can show the parent of a compound that is named as a salt.

Key:
[1] = molecular target: uPA (Homo sapiens, UniProt P00749, C299A/N322Q); assay: Chromogenic enzyme inhibition assay, uPA serine protease domain; type: biochemical
Outline: (§1)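 Serine protease domains (uPA, matriptase) expressed in Pichia pastoris X-33. 2 nM enzyme preincubated 15 min at 37°C with varied test compound in 0.01 M HEPES, 0.15 M NaCl, pH 7.4, 0.1% BSA. Substrate at about Km: S-2444 for uPA, S-2288 for matriptase. Initial rates read at 405 nm; IC50 from a sigmoidal nonlinear fit.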

[2] = molecular target: plasma kallikrein (PK) (Homo sapiens, UniProt P03952); assay: Chromogenic enzyme inhibition assay, plasma kallikrein; type: biochemical
Sequence of plasma kallikrein (PK) (P03952 391-626 limits assumed): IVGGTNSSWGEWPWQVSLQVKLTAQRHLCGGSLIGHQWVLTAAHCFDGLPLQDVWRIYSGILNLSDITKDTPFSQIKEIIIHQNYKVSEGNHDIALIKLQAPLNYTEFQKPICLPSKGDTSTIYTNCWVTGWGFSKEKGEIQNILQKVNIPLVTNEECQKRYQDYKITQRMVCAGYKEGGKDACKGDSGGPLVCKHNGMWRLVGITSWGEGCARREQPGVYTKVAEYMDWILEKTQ

[3] = molecular target: factor XIa (FXIa) (Homo sapiens, UniProt P03951); assay: Chromogenic enzyme inhibition assay, factor XIa; type: biochemical
Sequence of factor XIa (FXIa) (P03951 388-623 limits assumed): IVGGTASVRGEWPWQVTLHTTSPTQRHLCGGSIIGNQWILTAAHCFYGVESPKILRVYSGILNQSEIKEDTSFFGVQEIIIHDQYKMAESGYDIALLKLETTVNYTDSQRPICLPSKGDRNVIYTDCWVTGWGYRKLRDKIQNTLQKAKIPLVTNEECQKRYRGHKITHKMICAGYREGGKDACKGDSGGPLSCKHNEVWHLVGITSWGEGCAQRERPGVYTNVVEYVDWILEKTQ
Outline: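 Recombinant FXIa serine protease domain expressed in Pichia pastoris X-33. 2 nM enzyme preincubated 15 min at 37°C with a range of test compound concentrations in 0.01 M HEPES, 0.15 M NaCl, pH 7.4, 0.1% BSA. Chromogenic substrate was then added at about its Km. Initial velocities were read at 405 nm, and IC50 came from a sigmoidal nonlinear fit.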

[4] = molecular target: murine uPA (muPA) (Mus musculus, UniProt P06869); assay: Chromogenic enzyme inhibition assay, murine uPA serine protease domain; type: biochemical
Sequence of murine uPA (muPA) (P06869 180-426 limits assumed): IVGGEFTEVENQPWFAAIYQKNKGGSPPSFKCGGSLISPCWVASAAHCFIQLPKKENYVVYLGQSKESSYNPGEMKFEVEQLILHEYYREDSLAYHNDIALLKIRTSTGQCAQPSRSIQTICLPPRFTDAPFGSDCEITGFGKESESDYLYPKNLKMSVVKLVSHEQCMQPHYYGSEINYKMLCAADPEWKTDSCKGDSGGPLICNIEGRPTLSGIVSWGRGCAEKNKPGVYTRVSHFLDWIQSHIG
Outline: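 Mouse uPA serine protease domain, expressed as E. coli BL21(DE3) inclusion bodies, then refolded and purified. 2 nM enzyme preincubated 15 min at 37°C with varied test compound in 0.01 M HEPES, 0.15 M NaCl, pH 7.4, 0.1% BSA. S-2444 then added at about Km. Initial velocities read at 405 nm; IC50 from a sigmoidal nonlinear regression.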

[5] = molecular target: T1, matriptase (Homo sapiens, UniProt Q9Y5Y6); assay: Chromogenic enzyme inhibition assay, matriptase; type: biochemical
T1 sequence (Q9Y5Y6 615-854 limits assumed): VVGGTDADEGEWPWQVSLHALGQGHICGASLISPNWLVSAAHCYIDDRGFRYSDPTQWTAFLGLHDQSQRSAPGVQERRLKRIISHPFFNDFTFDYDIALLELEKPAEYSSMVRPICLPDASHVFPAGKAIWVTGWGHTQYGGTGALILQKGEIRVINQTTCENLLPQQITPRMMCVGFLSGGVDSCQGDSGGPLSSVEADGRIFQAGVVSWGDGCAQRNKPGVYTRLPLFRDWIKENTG
Outline: as §1

[6] = tested on: SARS-CoV-2; settings: by acting against TMPRSS2; cited from earlier work

CN(C)C(=O)COC(=O)Cc1ccc(OC(=O)c2ccc(NC(=N)N)cc2)cc1 [camostat, camostat mesylate]
IC50 [1]: 86.4 ± 9.4 nM | IC50 [2]: 10.4 ± 2.7 nM | IC50 [3]: 44.1 ± 1.1 nM | IC50 [4]: 100 ± 41.9 nM | IC50 [5]: 21.1 ± 3.5 nM | SARS-CoV-2 infection of human lung cells [6]: inhibits SARS-CoV-2 infection of human lung cells
